Converted amounts (≈) assume the structure as drawn.
Assays:
Bacillus subtilis [1] = test: Growth inhibition of Bacillus subtilis at 3 ug/ml; format: functional; conditions: read-out: GI
How it was run: (§1)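 Screened against Gram-negative E. coli and P. aeruginosa and Gram-positive S. aureus and B. subtilis. Compound was tested at 3 µg/ml, and the read-out is percent growth inhibition.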

[2] = Antitubercular activity against Mycobacterium bovis BCG ATCC 35743 active stage measured on day 8 by nitrate reductase based two-fold dilution assay; format: functional, Mycobacterium bovis BCG str. ATCC 35743; conditions: Mycobacterium tuberculosis variant bovis BCG, ATCC 35743, 192 h
Staphylococcus aureus [3] = test: Growth inhibition of Staphylococcus aureus at 30 ug/ml; format: functional; conditions: read-out: GI
[4] = Selectivity index, ratio of GI50 for human MCF7 cells to MIC90 for Mycobacterium tuberculosis H37Ra ATCC 25177 dormant stage; format: toxicity, cell-based; conditions: read-out: Selectivity Index
How it was run: (§2)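 Cytotoxicity was measured on human MCF-7, HCT116 and THP-1 cells by MTT assay, with paclitaxel as reference. The selectivity index is GI50 for the given cell line divided by MIC90 for the given mycobacterial strain and stage.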

[5] = Selectivity index, ratio of GI50 for human MCF7 cells to MIC90 for Mycobacterium bovis BCG ATCC 35743 active stage; format: toxicity, cell-based; conditions: read-out: Selectivity Index
How it was run: (§3)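 Cytotoxicity was measured on human MCF-7, HCT116 and THP-1 cells by MTT assay, with paclitaxel as reference. GI50 is the concentration inhibiting 50% of cell growth. The selectivity index is GI50 for the given cell line divided by MIC90 for the given mycobacterial strain and stage.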

[6] = Antitubercular activity against Mycobacterium tuberculosis H37Ra ATCC 25177 dormant stage measured on day 12 by XTT reduction menadione based two-fold dilution assay; format: functional; conditions: ATCC 25177, 288 h
How it was run: (§4)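 M. tuberculosis H37Ra ATCC 25177 was exposed to 0.7–100 μg/mL in two-fold steps (0.7, 1.5, 3.1 … 100). Active stage was read after 8 days and dormant stage after 12 days of incubation. Inhibition was read by XTT reduction menadione assay (XRMA), absorbance 470 nm. MIC90 is the concentration giving ≥90% inhibition (µg/mL).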

Staphylococcus aureus [7] = test: Growth inhibition of Staphylococcus aureus at 10 ug/ml; format: functional; conditions: read-out: GI
Escherichia coli [8] = test: Growth inhibition of Escherichia coli at 3 ug/ml; format: functional; conditions: read-out: GI; how it was run: as §1
[9] = Cytotoxicity against human MCF7 cells by MTT assay; format: toxicity, cell-based; conditions: for GI50: MCF7 cells; for GI90: mcf7
[10] = Antitubercular activity against Mycobacterium tuberculosis H37Ra ATCC 25177 dormant stage infected in human THP1 cells measured on day 12 by nitrate reductase assay; format: functional, THP-1; conditions: ATCC 25177, 288 h
[11] = Cytotoxicity against human HCT116 cells by MTT assay; format: toxicity, cell-based, HCT-116; conditions: for GI50: HCT116 cells; for GI90: hct-116
Escherichia coli [12] = test: Growth inhibition of Escherichia coli at 30 ug/ml; format: functional; conditions: read-out: GI
Staphylococcus aureus [13] = test: Growth inhibition of Staphylococcus aureus at 3 ug/ml; format: functional; conditions: read-out: GI; how it was run: as §1
[14] = Selectivity index, ratio of GI50 for human HCT116 cells to MIC90 for Mycobacterium bovis BCG ATCC 35743 active stage; format: toxicity, cell-based, HCT-116; conditions: read-out: Selectivity Index; how it was run: as §3
Pseudomonas aeruginosa [15] = test: Growth inhibition of Pseudomonas aeruginosa at 3 ug/ml; format: functional; conditions: read-out: GI; how it was run: as §1
[16] = Antitubercular activity against Mycobacterium tuberculosis H37Ra ATCC 25177 active stage infected in human THP1 cells measured on day 8 by nitrate reductase assay; format: functional, THP-1; conditions: ATCC 25177, 192 h
[17] = Antitubercular activity against Mycobacterium tuberculosis H37Ra ATCC 25177 active stage measured on day 8 by XTT reduction menadione based two-fold dilution assay; format: functional; conditions: ATCC 25177, 192 h; how it was run: as §4
Escherichia coli [18] = test: Growth inhibition of Escherichia coli at 10 ug/ml; format: functional; conditions: read-out: GI
Bacillus subtilis [19] = test: Growth inhibition of Bacillus subtilis at 30 ug/ml; format: functional; conditions: read-out: GI
[20] = Selectivity index, ratio of GI50 for human THP1 cells to MIC90 for Mycobacterium tuberculosis H37Ra ATCC 25177 active stage; format: toxicity, cell-based, THP-1; conditions: read-out: Selectivity Index; how it was run: as §3
Pseudomonas aeruginosa [21] = test: Growth inhibition of Pseudomonas aeruginosa at 10 ug/ml; format: functional; conditions: read-out: GI
[22] = Selectivity index, ratio of GI50 for human THP1 cells to MIC90 for Mycobacterium bovis BCG ATCC 35743 active stage; format: toxicity, cell-based, THP-1; conditions: read-out: Selectivity Index; how it was run: as §3
[23] = Selectivity index, ratio of GI50 for human THP1 cells to MIC90 for Mycobacterium tuberculosis H37Ra ATCC 25177 dormant stage; format: toxicity, cell-based, THP-1; conditions: read-out: Selectivity Index; how it was run: as §2
[24] = Selectivity index, ratio of GI50 for human MCF7 cells to MIC90 for Mycobacterium tuberculosis H37Ra ATCC 25177 active stage; format: toxicity, cell-based; conditions: read-out: Selectivity Index; how it was run: as §3
Bacillus subtilis [25] = test: Growth inhibition of Bacillus subtilis at 10 ug/ml; format: functional; conditions: read-out: GI
Pseudomonas aeruginosa [26] = test: Growth inhibition of Pseudomonas aeruginosa at 30 ug/ml; format: functional; conditions: read-out: GI
[27] = Selectivity index, ratio of GI50 for human MCF7 cells to MIC90 for Mycobacterium bovis BCG ATCC 35743 dormant stage; format: toxicity, cell-based; conditions: read-out: Selectivity Index; how it was run: as §2
[28] = Selectivity index, ratio of GI50 for human HCT116 cells to MIC90 for Mycobacterium tuberculosis H37Ra ATCC 25177 active stage; format: toxicity, cell-based, HCT-116; conditions: read-out: Selectivity Index; how it was run: as §3
[29] = Selectivity index, ratio of GI50 for human HCT116 cells to MIC90 for Mycobacterium tuberculosis H37Ra ATCC 25177 dormant stage; format: toxicity, cell-based, HCT-116; conditions: read-out: Selectivity Index; how it was run: as §2
[30] = Cytotoxicity against human THP1 cells by MTT assay; format: toxicity, cell-based, THP-1; conditions: for GI50: THP1 cells; for GI90: thp-1
[31] = Selectivity index, ratio of GI50 for human THP1 cells to MIC90 for Mycobacterium bovis BCG ATCC 35743 dormant stage; format: toxicity, cell-based, THP-1; conditions: read-out: Selectivity Index; how it was run: as §2
[32] = Antitubercular activity against Mycobacterium bovis BCG ATCC 35743 dormant stage measured on day 12 by nitrate reductase based two-fold dilution assay; format: functional, Mycobacterium bovis BCG str. ATCC 35743; conditions: Mycobacterium tuberculosis variant bovis BCG, ATCC 35743, 288 h
[33] = Selectivity index, ratio of GI50 for human HCT116 cells to MIC90 for Mycobacterium bovis BCG ATCC 35743 dormant stage; format: toxicity, cell-based, HCT-116; conditions: read-out: Selectivity Index; how it was run: as §2

| Structure (SMILES) | inhibition of growth at 3 µg/mL (Bacillus subtilis [1]) [%] | IC50 [2] [µg/mL] | MIC90 [2] [µg/mL] | inhibition of growth at 30 µg/mL (Staphylococcus aureus [3]) [%] | selectivity ratio [4] | selectivity ratio [5] | IC50 [6] [µg/mL] | MIC90 [6] [µg/mL] | inhibition of growth at 10 µg/mL (Staphylococcus aureus [7]) [%] | inhibition of growth at 3 µg/mL (Escherichia coli [8]) [%] | GI50 [9] [µg/mL] | GI90 [9] [µg/mL] | MIC90 [10] [µg/mL] | GI50 [11] [µg/mL] | GI90 [11] [µg/mL] | inhibition of growth at 30 µg/mL (Escherichia coli [12]) [%] | inhibition of growth at 3 µg/mL (Staphylococcus aureus [13]) [%] | selectivity ratio [14] | inhibition of growth at 3 µg/mL (Pseudomonas aeruginosa [15]) [%] | MIC90 [16] [µg/mL] | also measured |
| --- | --- | --- | --- | --- | --- | --- | --- | --- | --- | --- | --- | --- | --- | --- | --- | --- | --- | --- | --- | --- | --- |
| C/C(=N\Nc1nc(-c2ccccc2)cs1)c1sc(-c2ccccc2)nc1C | 4.82 | 8.75 (≈ 22.4 µM) | 21.2 (≈ 54.3 µM) | 77.2 | 8 | 5 | 0.98 (≈ 2.51 µM) | 12.8 (≈ 32.7 µM) | 53.6 | 17.5 | > 100 | > 100 | 12 (≈ 30.7 µM) | > 100 | > 100 | 78.5 | 11.6 | 5 | 10.2 | 15.6 (≈ 39.9 µM) | IC50 [17]: 0.17 µg/mL (≈ 0.435 µM); MIC90 [17]: 9.46 µg/mL (≈ 24.2 µM); inhibition of growth at 10 µg/mL (Escherichia coli [18]): 56.6%; inhibition of growth at 30 µg/mL (Bacillus subtilis [19]): 75.5%; selectivity ratio [20]: 11; inhibition of growth at 10 µg/mL (Pseudomonas aeruginosa [21]): 53.8%; selectivity ratio [22]: 5; selectivity ratio [23]: 8; selectivity ratio [24]: 11; inhibition of growth at 10 µg/mL (Bacillus subtilis [25]): 50.1%; inhibition of growth at 30 µg/mL (Pseudomonas aeruginosa [26]): 78.2%; selectivity ratio [27]: 5; selectivity ratio [28]: 11; selectivity ratio [29]: 8; GI50 [30]: > 100 µg/mL; GI90 [30]: > 100 µg/mL; selectivity ratio [31]: 5; IC50 [32]: 7.95 µg/mL (≈ 20.4 µM); MIC90 [32]: 18.7 µg/mL (≈ 47.9 µM); selectivity ratio [33]: 5 |
| C/C(=N\Nc1nc(-c2ccc(C)cc2)cs1)c1sc(C)nc1C | 76.9 | 17.9 (≈ 52.4 µM) | 54.8 (≈ 160 µM) | 72 | 2 | 1 | 8.35 (≈ 24.4 µM) | 65.8 (≈ 192 µM) | 82.4 | 79.8 | > 100 | > 100 | 82.8 (≈ 242 µM) | > 100 | > 100 | 73.7 | 78.6 | 1 | 79.6 | 74.3 (≈ 217 µM) | IC50 [17]: 11.1 µg/mL (≈ 32.3 µM); MIC90 [17]: > 100 µg/mL; inhibition of growth at 10 µg/mL (Escherichia coli [18]): 83.3%; inhibition of growth at 30 µg/mL (Bacillus subtilis [19]): 69.9%; selectivity ratio [20]: 1; inhibition of growth at 10 µg/mL (Pseudomonas aeruginosa [21]): 83.5%; selectivity ratio [22]: 1; selectivity ratio [23]: 2; selectivity ratio [24]: 1; inhibition of growth at 10 µg/mL (Bacillus subtilis [25]): 81%; inhibition of growth at 30 µg/mL (Pseudomonas aeruginosa [26]): 72.8%; selectivity ratio [27]: 10; selectivity ratio [28]: 1; selectivity ratio [29]: 2; GI50 [30]: > 100 µg/mL; GI90 [30]: > 100 µg/mL; selectivity ratio [31]: 10; IC50 [32]: 9.67 µg/mL (≈ 28.2 µM); MIC90 [32]: 83.2 µg/mL (≈ 243 µM); selectivity ratio [33]: 10 |
| COc1ccc(-c2csc(N/N=C(\C)c3sc(C)nc3C)n2)cc1 | 70.7 | 7.37 (≈ 20.6 µM) | 67.3 (≈ 188 µM) | 67.2 | 5 | 1 | 1.24 (≈ 3.46 µM) | 20.5 (≈ 57.2 µM) | 72.7 | 74.4 | > 100 | > 100 | 46.2 (≈ 129 µM) | > 100 | > 100 | 69.2 | 72.8 | 1 | 73.6 | 48.2 (≈ 135 µM) | IC50 [17]: 0.88 µg/mL (≈ 2.45 µM); MIC90 [17]: 74.1 µg/mL (≈ 207 µM); inhibition of growth at 10 µg/mL (Escherichia coli [18]): 74.3%; inhibition of growth at 30 µg/mL (Bacillus subtilis [19]): 64.7%; selectivity ratio [20]: 1; inhibition of growth at 10 µg/mL (Pseudomonas aeruginosa [21]): 73.5%; selectivity ratio [22]: 1; selectivity ratio [23]: 5; selectivity ratio [24]: 1; inhibition of growth at 10 µg/mL (Bacillus subtilis [25]): 70.6%; inhibition of growth at 30 µg/mL (Pseudomonas aeruginosa [26]): 67.8%; selectivity ratio [27]: 12; selectivity ratio [28]: 1; selectivity ratio [29]: 5; GI50 [30]: > 100 µg/mL; GI90 [30]: > 100 µg/mL; selectivity ratio [31]: 12; IC50 [32]: 8.41 µg/mL (≈ 23.5 µM); MIC90 [32]: 24 µg/mL (≈ 67.1 µM); selectivity ratio [33]: 12 |
